Laboratory results: ChEMBL document CHEMBL1142284, “Identification of N-(quinolin-8-yl)benzenesulfonamides as agents capable of down-regulating NFkappaB activity within two separate high-throughput screens of NFkappaB activation” (Bioorg Med Chem Lett, 2008)
Calls of active or inactive are those of the source. No cut-off for these calls is given here. Peptide text beside a SMILES is read from it. * marks the point of attachment. Cbz = O=C(OCc1ccccc1)*

What was measured:
[1] = system: OCI-Ly3; experiment: (§1) Cytotoxicity against NF-kappaB overexpressing human OCI-Ly3 cells after 4 hrs; assay type: functional, cell-based
[2] = (§2) Inhibition of TNFalpha stimulated human NF-kappaB-mediated beta lactamase gene expression in HUVEC; assay type: cell-based
[3] = target: Transcription factor p65 (Homo sapiens) (UniProt Q04206); experiment: Inhibition of TNF-alpha-stimulated human NF-kappaB p65 RelA subunit nuclear translocation in HUVEC
Transcription factor p65 (Homo sapiens), sequence (Q04206 whole entry): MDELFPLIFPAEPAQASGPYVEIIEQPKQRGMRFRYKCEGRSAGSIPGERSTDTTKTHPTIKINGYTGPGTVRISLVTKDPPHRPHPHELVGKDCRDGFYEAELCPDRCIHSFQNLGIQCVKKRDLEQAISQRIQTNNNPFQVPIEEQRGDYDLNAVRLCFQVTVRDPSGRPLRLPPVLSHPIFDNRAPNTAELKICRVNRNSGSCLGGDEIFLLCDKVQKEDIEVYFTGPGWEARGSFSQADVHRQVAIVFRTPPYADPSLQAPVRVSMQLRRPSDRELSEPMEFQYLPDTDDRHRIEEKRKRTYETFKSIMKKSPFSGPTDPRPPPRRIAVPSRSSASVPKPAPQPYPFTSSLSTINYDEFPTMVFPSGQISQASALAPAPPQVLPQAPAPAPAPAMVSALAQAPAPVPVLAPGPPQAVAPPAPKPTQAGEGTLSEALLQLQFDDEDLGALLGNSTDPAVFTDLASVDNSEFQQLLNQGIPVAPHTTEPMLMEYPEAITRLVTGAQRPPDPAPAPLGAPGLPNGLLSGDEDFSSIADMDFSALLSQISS
How it was run: (§3)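 HUVEC (fewer than 8 passages) were seeded at 3,000 cells/well. Compounds were added in 8-point series, either from 10 µM final in media with 0.33% DMSO diluted 1:3, or from 8 µM diluted 1:2. After 3.5 h with compound, cells were stimulated with […] for 30 min. Cells were then fixed, permeabilized, stained with Hoechst and with anti-p65 plus an Alexa 647 secondary, and imaged automatically. IC50 is from curve fitting of one experiment run in triplicate, with BAY 11-7082 as the positive control.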

[4] = target: T1, NF-kappa-B inhibitor alpha (Homo sapiens) (UniProt P25963); experiment: Induction of human IkappaBalpha stabilization in OCI-Ly3 cells by green light emiting IkappaBalpha-fused luciferase reporter gene assay relative to control; assay type: cell-based
T1 sequence (whole entry): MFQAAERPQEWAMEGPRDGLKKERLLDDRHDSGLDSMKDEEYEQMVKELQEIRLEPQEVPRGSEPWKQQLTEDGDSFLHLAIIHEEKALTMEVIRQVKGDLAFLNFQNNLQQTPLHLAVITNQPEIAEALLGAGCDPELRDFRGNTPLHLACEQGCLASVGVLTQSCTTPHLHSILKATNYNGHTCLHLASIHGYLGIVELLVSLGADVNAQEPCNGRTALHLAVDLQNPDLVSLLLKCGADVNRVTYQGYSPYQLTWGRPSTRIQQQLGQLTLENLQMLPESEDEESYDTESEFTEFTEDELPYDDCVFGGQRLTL
How it was run: (§4)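 The IκBα-CBG68 fusion (green luminescence) and the CBR control reporter (red) were induced with doxycycline. The read-out was green luminescence, and EC50 is given with % efficacy relative to the MG-132 positive control. Each experiment was a concentration titration run in duplicate with concentration-response curve fitting, and values are averages of two to three experiments.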

[5] = target: Transcription factor p65 (Homo sapiens) (UniProt Q04206); experiment: Inhibition of TNF-alpha-stimulated human NF-kappaB p65 RelA subunit nuclear translocation in HUVEC relative to control; assay type: cell-based; how it was run: as §3
[6] = as §1; assay type: functional, cell-based; conditions: OCI-Ly3, 4 h
[7] = system: HUVEC; experiment: Inhibition of human E3 ubiquitin ligase-mediated IkappaBalpha ubiquitination in HUVEC; assay type: cell-based
[8] = target: T1, NF-kappa-B inhibitor alpha (Homo sapiens); experiment: Induction of human IkappaBalpha stabilization in OCI-Ly3 cells assessed as ratio of green light emiting IkappaBalpha-fused luciferase expression to red light emiting native luciferase expression; assay type: cell-based
How it was run: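 Dual-luciferase IκBα stabilization assay: doxycycline induces both an IκBα-CBG68 fusion (green luminescence) and a CBR control (red luminescence), and the red signal normalizes for nonspecific effects. EC50 comes from the green/red luminescence ratio. Each experiment was a concentration titration run in duplicate with concentration-response curve fitting, and values are averages of two to three experiments.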

[9] = target: T1, NF-kappa-B inhibitor alpha (Homo sapiens); experiment: Induction of human IkappaBalpha stabilization in OCI-Ly3 cells by green light emiting IkappaBalpha-fused luciferase reporter gene assay; assay type: cell-based; how it was run: as §4
[10] = system: HUVEC; experiment: as §2; assay type: cell-based

| SMILES | Activity [1] | IC50 [2] [µM] | Activity [3] | Efficacy [4] [%] | Efficacy [5] [%] | IC50 [6] [µM] | Activity [7] | Activity [8] | Activity [9] | Activity [10] |
| --- | --- | --- | --- | --- | --- | --- | --- | --- | --- | --- |
| Cc1ccc2cccc(NS(=O)(=O)c3cc([N+](=O)[O-])ccc3C)c2n1 | inactive | > 57 | inactive |  |  |  |  |  |  |  |
| O=S(=O)(Nc1cccc2cccnc12)c1cccs1 | inactive | 7 |  | 250 | > 90 |  |  |  |  |  |
| COc1cc2ccc(C)nc2c2c1-c1cc(C)ccc1S(=O)(=O)N2 |  | 1.1 |  | 300 | > 90 | > 57 |  |  |  |  |
| Cc1ccc2cccc(NS(=O)(=O)c3cccc([N+](=O)[O-])c3)c2n1 |  | 1 |  | 110 | > 90 | > 57 |  |  |  |  |
| O=S1(=O)Nc2c(ccc3cccnc23)-c2ccccc21 | inactive | 3.4 |  | 120 | > 90 |  | inactive |  |  |  |
| Cc1ccc(S(=O)(=O)/C=C/C#N)cc1 |  |  |  |  | > 90 |  |  |  |  |  |
| COc1cnc2c3c(ccc2c1)-c1ccccc1S(=O)(=O)N3 |  |  |  |  | > 90 |  |  |  |  |  |
| Cc1ccc(S(=O)(=O)Nc2cccc3cccnc23)c([N+](=O)[O-])c1 |  | 6 |  | 275 | > 90 | > 57 |  |  |  |  |
| Cc1ccc2c(c1)-c1ccc3cccnc3c1NS2(=O)=O |  | 0.8 |  | 60 | > 90 | > 57 |  |  |  |  |
| COc1ccc(S(=O)(=O)Nc2cccc3ccc(C)nc23)c([N+](=O)[O-])c1 |  |  |  |  | 78 |  |  |  |  |  |
| COc1cc(NS(=O)(=O)c2ccc(C)cc2N)c2nc(C)ccc2c1 | inactive | > 57 | inactive | 23 |  |  |  |  |  |  |
| O=[N+]([O-])c1ccccc1S(=O)(=O)Nc1cccc2cccnc12 | inactive | 10 |  | 620 | > 90 |  |  |  |  |  |
| Nc1ccccc1S(=O)(=O)Nc1cccc2cccnc12 |  | 13.5 |  | 300 | > 90 | > 57 |  |  |  |  |
| COc1cc2cccnc2c2c1-c1cc(C)ccc1S(=O)(=O)N2 | inactive | 2 |  | 34 | > 90 |  |  |  |  |  |
| [O-][S+](c1ccccc1)c1ccc2nnnn2n1 (configuration not stated) |  |  |  |  |  |  | Active |  |  |  |
| O=S1(=O)Nc2c(ccc3cccnc23)-c2cc(Cl)ccc21 | inactive | 1.9 |  | 66 | > 90 |  |  |  |  |  |
| COc1cccc2nc(-c3cccs3)nc(NN3C(=O)C=C(C)C3=O)c12 [AS-602868] | inactive | 2 | inactive |  |  |  |  | inactive | inactive |  |
| COc1cc(NS(=O)(=O)c2ccc(C)cc2[N+](=O)[O-])c2nc(C)ccc2c1 |  |  | inactive |  |  | > 57 |  |  |  | inactive |
| Cc1ccc2cccc(NS(=O)(=O)c3ccccc3N)c2n1 | inactive | 5.5 |  | 250 | > 90 |  |  |  |  |  |
| O=S1(=O)Nc2c(ccc3cccnc23)-c2cc(O)ccc21 |  |  | inactive |  |  |  |  |  |  |  |
| O=[N+]([O-])c1ccc(S(=O)(=O)Nc2cccc3cccnc23)cc1 | inactive | 5 |  | 560 | > 90 |  |  |  |  |  |

| SMILES | Activity [1] | IC50 [2] [µM] | Activity [3] | Efficacy [4] [%] | Efficacy [5] [%] | IC50 [6] [µM] | Activity [7] | Activity [8] | Activity [9] | Activity [10] |
| --- | --- | --- | --- | --- | --- | --- | --- | --- | --- | --- |
| Cc1cnc2c3c(ccc2c1)-c1ccccc1S(=O)(=O)N3 | inactive | 8.1 |  | 32 |  |  |  |  |  |  |
| Cc1ccc2cccc(NS(=O)(=O)c3ccc(Cl)s3)c2n1 |  | 1.3 |  | 60 | > 90 | > 10 |  |  |  |  |
| O=[N+]([O-])c1cc(C(F)(F)F)ccc1S(=O)(=O)Nc1cccc2cccnc12 |  | 1.3 |  | 200 | > 90 | > 57 |  |  |  |  |
| COc1cc(NS(=O)(=O)c2ccc(C)cc2)c2nc(C)ccc2c1 |  | > 57 |  | 150 | > 90 | > 57 |  |  |  |  |
| O=S(=O)(Nc1cccc2cccnc12)c1ccc(Br)s1 | inactive | 3.4 |  | 170 | > 90 |  |  |  |  |  |
| COc1cc(NS(=O)(=O)c2ccc(C)cc2[N+](=O)[O-])c2ncccc2c1 |  | 4 |  | 60 | > 90 | > 57 |  |  |  |  |
| COc1ccc2c(c1)-c1ccc3ccc(C)nc3c1NS2(=O)=O |  | 3.2 |  | 200 | > 90 | > 57 |  |  |  |  |
| COc1ccc2c(c1)-c1ccc3cccnc3c1NS2(=O)=O | inactive | 1.3 |  | 20 | > 90 |  |  |  |  |  |
| Cc1ccc([N+](=O)[O-])cc1S(=O)(=O)Nc1cccc2cccnc12 |  | 1.8 |  | 18 | > 90 | > 57 |  |  |  |  |
| Cc1ccc2cccc(NS(=O)(=O)c3ccc(C(F)(F)F)cc3[N+](=O)[O-])c2n1 |  | 13 |  | 50 | > 90 | > 57 |  |  |  |  |
| O=S(=O)(Nc1cccc2cccnc12)c1ccccc1 | inactive | 8 |  | 350 | > 90 |  |  |  |  |  |
| O=S1(=O)Nc2c(ccc3cccnc23)-c2cc(F)ccc21 | inactive | 1.8 |  | 122 | > 90 |  |  |  |  |  |
| O=S1(=O)Nc2c(ccc3cccnc23)-c2cc(C(F)(F)F)ccc21 | inactive | 1.2 |  | 32 | > 90 |  |  |  |  |  |
| Cc1ccc2ccc3c(c2n1)NS(=O)(=O)c1ccc(O)cc1-3 |  | 6.7 |  | 120 | > 90 | > 57 |  |  |  |  |
| CC(C)C[C@@H](C=O)NC(=O)[C@H](CC(C)C)NC(=O)[C@H](CC(C)C)NC(=O)OCc1ccccc1 [MG-132] (Cbz-Leu-Leu-Leu-aldehyde) |  | 0.6 |  | 100 |  | > 10 |  |  |  |  |
| Cc1ccc2cccc(NS(=O)(=O)c3ccccc3[N+](=O)[O-])c2n1 | inactive | 6 |  | 200 | > 90 |  |  |  |  |  |
| O=S(=O)(Nc1cccc2cccnc12)c1ccc(Cl)s1 |  | 1 |  | 190 | > 90 | > 57 |  |  |  |  |
| COc1cc(NS(=O)(=O)c2ccc(C)cc2N)c2ncccc2c1 |  | 2 |  | 90 | > 90 | > 57 |  |  |  |  |
| Cc1ccc2ccc3c(c2n1)NS(=O)(=O)c1ccc(C(F)(F)F)cc1-3 | inactive | 3.6 |  | 700 | > 90 |  |  |  |  |  |
| Cc1ccc2cccc(NS(=O)(=O)c3ccc(Br)s3)c2n1 |  | 5 |  | 22 | 75 | > 57 |  |  |  |  |
